The source of these data is ChEMBL document CHEMBL4316634, “Immunomodulatory Biscembranoids and Assignment of Their Relative and Absolute Configurations: Data Set Modulation in the Density Functional Theory/Nuclear Magnetic Resonance Approach” (J Nat Prod, 2019).

Each structure is given as a SMILES string. The source made the active and inactive calls. The rule behind the calls is not given here.

Series [1] relates to Splenocyte. The series is described as follows: Cytotoxicity in C57BL/6 mouse splenocytes assessed as effect on cell viability at 3 uM by FACScan flow cytometry. In kind it is cell-based. Put shortly: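 Splenocytes at 2 × 10^6 cell/mL from C57BL/6 mice exposed to compounds at 3 μM for 24 h, with Con A (5 μg/mL) as positive control. Cells were then collected, washed in PBS and read at once by flow cytometry for apoptosis.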
A general note: In flow cytometry, cells or beads pass a laser one at a time.

In series [2] the test system is Splenocyte. The series is described as follows: Immunomodulatory activity in C57BL/6 mouse splenocytes assessed as reduction in CD4+/CD8+ cells ratio at 3 uM incubated for 24 hrs by flow cytometric analysis. In kind it is functional, cell-based. Put shortly:
(§1)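 C57BL/6 splenocytes given compounds at 3 μM for 24 h under Con A-induced activation, with Con A (5 μg/mL) as positive control. Cells were stained with PE-CD3, FITC-CD4 and Percp/cy5.5-CD8. CD3+, CD4+ and CD8+ percentages were measured by flow cytometry, and the CD4+/CD8+ ratio was derived from them. Values are mean ± SD, n = 3.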

Series [3] deals with Splenocyte. Nature of the series: Immunomodulatory activity in C57BL/6 mouse splenocytes assessed as induction of CD3+ T cells proliferation at 3 uM incubated for 24 hrs by flow cytometric analysis. In kind it is functional, cell-based. Put shortly: as §1
Series [4] relates to Splenocyte. Nature of the series: Immunomodulatory activity in C57BL/6 mouse splenocytes assessed as increase in CD4+/CD8+ cells ratio at 3 uM incubated for 24 hrs by flow cytometric analysis. In kind it is functional, cell-based. Put shortly: as §1

Regarding `CC(=O)O[C@H]1C/C(C)=C/CC/C(C)=C\C(=O)C[C@@]23C(=O)O[C@@H]([C@@H]1C(C)C)[C@@H]2CC(C)=C1CCC2=CCC[C@@](C)(OC2=O)[C@@H](O)CC/C(C)=C\[C@@H]13`, in the series with Splenocyte [1], the Activity entry is “Non-Toxic”. For the same compound, in the series on Splenocyte [2], the outcome was Active. As for `CC(=O)O[C@H]1C/C(C)=C/C/C=C(/C)CC(=O)C[C@@]23C(=O)O[C@@H]([C@@H]1C(C)C)[C@@H]2CC(C)=C1CCC2=CCC[C@@](C)(OC2=O)[C@@H](O)CC/C(C)=C/[C@@H]13`, the Activity result with Splenocyte [1] was “Non-Toxic”. Further, in the series with Splenocyte [3], the result was Active. Consider `CC(=O)O[C@H]1C/C(C)=C/CC/C(C)=C/C(=O)C[C@@]23C(=O)O[C@@H]([C@@H]1C(C)C)[C@@H]2CC(C)=C1CCC2=CCC[C@@](C)(OC2=O)[C@@H](O)CC/C(C)=C/[C@@H]13`, for which, in the series with Splenocyte [1], the Activity entry is “Non-Toxic”. Besides, the result in the series with Splenocyte [4] and in the series with Splenocyte [3] was Active. For `CC(=O)O[C@H]1C/C(C)=C/CC[C@H](C)CC(=O)C[C@@]23C(=O)O[C@@H]([C@@H]1C(C)C)[C@@H]2CC(C)=C1CCC2=CCC[C@@](C)(OC2=O)[C@@H](O)CC/C(C)=C/[C@@H]13`, the Activity entry in the series on Splenocyte [1] was “Non-Toxic”. In the series with Splenocyte [4], the result was Active. For `CC(=O)O[C@H]1C/C(C)=C/CC/C(C)=C\C(=O)C[C@@]23C(=O)O[C@@H]([C@@H]1C(C)C)[C@@H]2CC(C)=C1CCC2=CCC[C@@](C)(OC2=O)[C@@H](O)CC/C(C)=C/[C@@H]13`, the Activity result in the series on Splenocyte [1] was “Non-Toxic”. Same read-out and setting: in the case of `CC(=O)O[C@H]1C/C(C)=C/CC[C@H](C)CC(=O)C[C@@]23C(=O)O[C@@H]([C@@H]1C(C)C)[C@@H]2CC(C)=C1CCC2=CCC[C@@](C)(OC2=O)[C@@H](O)CC/C(C)=C\[C@@H]13` it was “Non-Toxic”. On to `CC1=C2CCC3=CCC[C@@](C)(OC3=O)[C@@H](O)CC/C(C)=C/[C@@H]2[C@]23CC(=O)C[C@@H](C)CC/C=C(\C)CC(=O)[C@@H](C(C)C)[C@H](OC2=O)[C@@H]3C1`, for which, in the series with Splenocyte [1], the Activity entry is on record as “Non-Toxic”.
